Data taken from PMC6774857 (Cell calcium, 2019).
Where two headings read alike, the source gives them in different places. One block for each compound: values may come before it.

Tests used:
ascidian oocytes = conditions: read-out: EC50 of Ca2+ mobilization; cited from earlier work
[1] = target: sea urchin NAADP receptor; type: biochemical, Strongylocentrotus purpuratus; conditions: read-out: IC50 for desensitization; data not shown
[2] = target: sea urchin NAADP receptor; conditions: sea urchin egg homogenates, cited from earlier work
SKBR3 cells = experiment: Microinjection of SKBR3 cells with GCaMP6M confocal Ca2+ imaging; type: cell-based, human; conditions: for EC50 of fold-change in the intensity of the Ca2+ signal: SKBR3 cells transfected with TPC2 and GCaMP6M, concentration in the micropipette
U2OS cells = conditions: cited from earlier work
[3] = target: T1, 23 kDa NAADP binding protein(s) (Homo sapiens, UniProt Q9H910); conditions: Jurkat cell extracts, 23 kDa band
T1 sequence (Q9H910 1-190): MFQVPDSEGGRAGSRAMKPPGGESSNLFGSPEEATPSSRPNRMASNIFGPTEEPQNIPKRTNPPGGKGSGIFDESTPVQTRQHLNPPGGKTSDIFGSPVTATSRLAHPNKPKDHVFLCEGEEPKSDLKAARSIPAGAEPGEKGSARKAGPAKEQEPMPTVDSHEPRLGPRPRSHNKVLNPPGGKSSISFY

[4] = Solubility in buffered water; type: physicochemical
[5] = system: sea urchin NAADP receptor; experiment: Ca2+ release from sea urchin egg homogenates; type: biochemical, Strongylocentrotus purpuratus
Summary of the method: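 Ca2+ release measured in Strongylocentrotus purpuratus egg homogenate after adding test compound.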

[6] = target: sea urchin NAADP receptor; experiment: Competition-binding assay with [32P]-NAADP in sea urchin egg extracts; parameters: species or system Strongylocentrotus purpuratus; conditions: read-out: IC50 competition with [32P]-NAADP

Compound: nicotinic acid adenine dinucleotide phosphate [NAADP]
EC50 (ascidian oocytes): 10 to 50 nM | IC50 [1]: 0.3 nM | EC50 ([2]; read-out: EC50 of Ca2+ mobilization): 10 to 50 nM | EC50 of fold-change in the intensity of the Ca2+ signal (SKBR3 cells): 22 nM

Compound: C#Cc1nc2c(N)ncnc2n1C1OC(COP(=O)(O)OP(=O)(O)OC[C@H]2O[C@@H]([n+]3cc(N=[N+]=[N-])cc(C(=O)[O-])c3)[C@H](O)[C@@H]2O)C(O)C1OP(=O)(O)O (some centres unmarked) [compound 9, 5-azido-8-ethynyl-NAADP]
Activity when microinjected into cultured human U2OS cells (U2OS cells): active at low concentration

Compound: NC(=O)c1ccc[n+]([C@H]2O[C@@H](COP(=O)([O-])OP(=O)(O)OC[C@H]3O[C@@H](n4cnc5c(N)ncnc54)[C@H](OP(=O)(O)O)[C@@H]3O)[C@H](O)[C@@H]2O)c1 [NADP]
Fold higher concentrations required for similar protection compared with NAADP [3]: 40 fold

Solubility ([4]; buffered water at pH 4.5): low solubility | Solubility ([4]; higher pH (pH ≥ 5)): completely soluble
Compound: [N-]=[N+]=NCc1cc(N=[N+]=[N-])cc(C(=O)NCCCc2cncc(C(=O)O)c2)c1 [compound 4, 5-(3-(3-Azido-5-(azidomethyl)benzamido)propyl) nicotinic acid]

Calcium released, % of the amount of calcium released by 10 μM NAADP ([5]; at 1 mM): 18% | Release of Ca2+ from sea urchin egg homogenates ([5]; concentrations less than 100 μM): did not elicit release | IC50 [6]: 6000 nM | EC50 of fold-change in the intensity of the Ca2+ signal (SKBR3 cells): 173 nM
Compound: 5-[3-(3-Azido-5-(azidomethyl)benzamido)propyl]-NAADP [AIOC-NAADP]
Potency relative to 9 (SKBR3 cells; microinjection into cultured human cells, 9 data ref 56): approximately 10 fold

Compound: 5-(3-(t-Boc-amino)-propyl)-NAADP [compound 3]
EC50 (agonist) ([2]; previously synthesized and tested): micromolar range
